Experimental data taken from ChEMBL document CHEMBL1157464, “1-[(3-Aryloxy-3-aryl)propyl]-1H-imidazoles, new imidazoles with potent activity against Candida albicans and dermatophytes. Synthesis, structure-activity relationship, and molecular modeling studies” (J Med Chem, 2008).
In brackets after ≈: the same amount, converted by molar mass.

What was measured:
Candida albicans [1] = assay: Antifungal activity against Candida albicans ATCC 10261 at 35 degC after 48 to 96 hrs by broth microdilution test; assay type: functional; details: for MFC: Candida albicans, ATCC 10261, read-out: MFC
How it was run: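 Minimal fungicidal concentration for Candida. […] MFC is the lowest concentration allowing fewer than two colonies (99% killing).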

[2] = Cytotoxicity against human K562 cells after assessed as reduction of cell viability 24 hrs by MTT assay; assay type: cell-based
How it was run: (§1)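 U937 and K562 cells, from ATCC, plated at 5 × 10^4/mL in phenol-red-free RPMI-1640 with 20% FBS and penicillin/streptomycin. Compounds added 2 h later at 25–100 µg/mL, then 24 h at 37 °C. MTT at 1 mg/mL for 3 h, formazan dissolved in isopropanol with 0.1 N HCl, absorbance read at 570 nm. CC50 is the concentration reducing viability by 50% versus the drug-free control.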

Arthrodermataceae [3] = assay: Antifungal activity against dermatophytes at 28 degC after 48 to 96 hrs by broth microdilution test
Arthrodermataceae [4] = assay: Antifungal activity against dermatophytes at 28 degC after 5 days by broth microdilution test; details: for MFC: Arthrodermataceae
Candida albicans [5] = assay: Antifungal activity against fluconazole-resistant Candida albicans isolated from oropharyngeal or vaginal disease patient after 48 hrs by broth microdilution test; assay type: functional
[6] = Therapeutic index, ratio of CC50 for human U937 cells to MIC90 for Candida albicans ATCC 10261; assay type: cell-based, U-937
How it was run: (§2)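 Therapeutic index calculated as CC50 in the given cell line divided by MIC90.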

[7] = Therapeutic index, ratio of CC50 for human K562 cells to MIC90 for Candida albicans ATCC 10261; assay type: cell-based; how it was run: as §2
Candida parapsilosis = assay: Antifungal activity against Candida parapsilosis ATCC 22019 at 35 degC after 48 hrs by broth microdilution test; assay type: functional; details: Lodderomyces parapsilosis, ATCC 22019, 48 h; for MFC: read-out: MFC; for MIC: read-out: MIC
How it was run: (§3)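 Broth microdilution per NCCLS M27-A2. Stocks in 100% DMSO, diluted in RPMI 1640 with 0.165 M MOPS at pH 7.0; final range 0.25–128 µg/mL. Inoculum 1000–5000 cells/mL from SDA subcultures. […] C. parapsilosis ATCC22019 served as QC strain.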

Arthrodermataceae [8] = assay: Antifungal activity against dermatophytes at 28 degC after 7 days by broth microdilution test; assay type: functional; details: 168 h
How it was run: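 Ten clinical isolates (two M. canis, five M. gypseum, three T. mentagrophytes) tested by NCCLS M38-A broth microdilution in MOPS-buffered RPMI 1640, pH 7.0, over 0.25–128 µg/mL. Conidial/hyphal suspension from PDA slants (28 °C, 7 days) adjusted to 65–70% transmittance at OD530, then diluted 1:50.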

Candida albicans [9] = assay: Antifungal activity against fluconazole-sensitive Candida albicans Fe40 at 35 degC after 48 hrs by broth microdilution test; assay type: functional; how it was run: as §3
[10] = Cytotoxicity against human U937 cells assessed as reduction of cell viability after 24 hrs by MTT assay; assay type: cell-based, U-937; how it was run: as §1
Candida albicans [11] = assay: Antifungal activity against Candida albicans ATCC 10261 at 35 degC after 48 hrs by broth microdilution test; assay type: functional; details: Candida albicans, ATCC 10261, 48 h; for MIC: read-out: MIC; for MIC50: read-out: MIC50; for MIC90: read-out: MIC90; how it was run: as §3

| SMILES | MFC50 (Candida albicans [1]) | MFC90 (Candida albicans [1]) | MFC (Candida albicans [1]) | CC50 at 24 h [2] | MFC50 (Arthrodermataceae [3]) | MFC90 (Arthrodermataceae [4]) | MFC (Arthrodermataceae [4]) | MIC (Candida albicans [5]) | selectivity ratio [6] | selectivity ratio [7] | MFC (Candida parapsilosis) | MIC (Candida parapsilosis) | MIC (Arthrodermataceae [8]) | MIC50 (Arthrodermataceae [8]) | MIC90 (Arthrodermataceae [8]) | MIC (Candida albicans [9]) | CC50 at 24 h [10] | MIC (Candida albicans [11]) | MIC50 (Candida albicans [11]) | MIC90 (Candida albicans [11]) |
| --- | --- | --- | --- | --- | --- | --- | --- | --- | --- | --- | --- | --- | --- | --- | --- | --- | --- | --- | --- | --- |
| Clc1ccc(COC(Cn2ccnc2)c2ccc(Cl)cc2Cl)c(Cl)c1 (centres undefined) [MICONAZOLE] | 8 µg/mL (≈ 19.2 µM) | 16 µg/mL (≈ 38.4 µM) | 12.2 µg/mL (≈ 29.3 µM) | 80 µM | 2 µg/mL (≈ 4.81 µM) | 4 µg/mL (≈ 9.61 µM) | 3 µg/mL (≈ 7.21 µM) | 3 µg/mL (≈ 7.21 µM) | 30 | 20 | 0.5 µg/mL (≈ 1.2 µM) | 1 µg/mL (≈ 2.4 µM) | 0.9 µg/mL (≈ 2.16 µM) | 1 µg/mL (≈ 2.4 µM) | 1 µg/mL (≈ 2.4 µM) | 4 µg/mL (≈ 9.61 µM) | 120 µM | 3.25 µg/mL (≈ 7.81 µM) | 4 µg/mL (≈ 9.61 µM) | 4 µg/mL (≈ 9.61 µM) |
| Clc1ccc(C(CCn2ccnc2)Oc2ccc(Cl)cc2Cl)cc1 (centres undefined) | 4 µg/mL (≈ 10.5 µM) | 8 µg/mL (≈ 21 µM) | 5.12 µg/mL (≈ 13.4 µM) | 68.8 µM | 8 µg/mL (≈ 21 µM) | 16 µg/mL (≈ 41.9 µM) | 11 µg/mL (≈ 28.8 µM) | 6.4 µg/mL (≈ 16.8 µM) | – | – | 8 µg/mL (≈ 21 µM) | 1 µg/mL (≈ 2.62 µM) | 9.8 µg/mL (≈ 25.7 µM) | 8 µg/mL (≈ 21 µM) | 16 µg/mL (≈ 41.9 µM) | 2 µg/mL (≈ 5.24 µM) | 172 µM | 2.85 µg/mL (≈ 7.47 µM) | 2 µg/mL (≈ 5.24 µM) | 4 µg/mL (≈ 10.5 µM) |
| Cc1ccc(OC(CCn2ccnc2)c2ccc(Cl)cc2)cc1 (centres undefined) | 8 µg/mL (≈ 24.5 µM) | 16 µg/mL (≈ 49 µM) | 10 µg/mL (≈ 30.6 µM) | 227 µM | 32 µg/mL (≈ 97.9 µM) | 32 µg/mL (≈ 97.9 µM) | 28.8 µg/mL (≈ 88.1 µM) | 5.6 µg/mL (≈ 17.1 µM) | 81.3 | 56.8 | 4 µg/mL (≈ 12.2 µM) | 2 µg/mL (≈ 6.12 µM) | 4.6 µg/mL (≈ 14.1 µM) | 4 µg/mL (≈ 12.2 µM) | 8 µg/mL (≈ 24.5 µM) | 2 µg/mL (≈ 6.12 µM) | 325 µM | 3.2 µg/mL (≈ 9.79 µM) | 2 µg/mL (≈ 6.12 µM) | 4 µg/mL (≈ 12.2 µM) |
| Clc1ccc(C(CCn2ccnc2)Oc2ccccc2)cc1 (centres undefined) | 16 µg/mL (≈ 51.2 µM) | 64 µg/mL (≈ 205 µM) | 29.2 µg/mL (≈ 93.4 µM) | 186 µM | 32 µg/mL (≈ 102 µM) | 32 µg/mL (≈ 102 µM) | 30.4 µg/mL (≈ 97.2 µM) | 14.4 µg/mL (≈ 46 µM) | – | – | 16 µg/mL (≈ 51.2 µM) | 4 µg/mL (≈ 12.8 µM) | 7.2 µg/mL (≈ 23 µM) | 8 µg/mL (≈ 25.6 µM) | 8 µg/mL (≈ 25.6 µM) | 8 µg/mL (≈ 25.6 µM) | 248 µM | 8.8 µg/mL (≈ 28.1 µM) | 8 µg/mL (≈ 25.6 µM) | 16 µg/mL (≈ 51.2 µM) |
| CC(=O)N1CCN(c2ccc(OCC3COC(Cn4ccnc4)(c4ccc(Cl)cc4Cl)O3)cc2)CC1 (centres undefined) [KETOCONAZOLE] | 16 µg/mL (≈ 30.1 µM) | 32 µg/mL (≈ 60.2 µM) | 16.3 µg/mL (≈ 30.7 µM) | 102 µM | 8 µg/mL (≈ 15.1 µM) | 8 µg/mL (≈ 15.1 µM) | 6.6 µg/mL (≈ 12.4 µM) | 20 µg/mL (≈ 37.6 µM) | 15.6 | 12.8 | 0.5 µg/mL (≈ 0.941 µM) | 0.06 µg/mL (≈ 0.113 µM) | 1.6 µg/mL (≈ 3.01 µM) | 1 µg/mL (≈ 1.88 µM) | 2 µg/mL (≈ 3.76 µM) | 4 µg/mL (≈ 7.53 µM) | 125 µM | 5.9 µg/mL (≈ 11.1 µM) | 4 µg/mL (≈ 7.53 µM) | 8 µg/mL (≈ 15.1 µM) |
| Fc1ccc(C(CCn2ccnc2)Oc2ccc(Cl)cc2Cl)cc1 (centres undefined) | 8 µg/mL (≈ 21.9 µM) | 8 µg/mL (≈ 21.9 µM) | 6.9 µg/mL (≈ 18.9 µM) | 74.2 µM | 32 µg/mL (≈ 87.6 µM) | 64 µg/mL (≈ 175 µM) | 41 µg/mL (≈ 112 µM) | 5.6 µg/mL (≈ 15.3 µM) | – | – | 4 µg/mL (≈ 11 µM) | 0.5 µg/mL (≈ 1.37 µM) | 13.5 µg/mL (≈ 37 µM) | 16 µg/mL (≈ 43.8 µM) | 16 µg/mL (≈ 43.8 µM) | 2 µg/mL (≈ 5.48 µM) | 120 µM | 2.9 µg/mL (≈ 7.94 µM) | 4 µg/mL (≈ 11 µM) | 4 µg/mL (≈ 11 µM) |
